Measured values as given in ChEMBL document CHEMBL2424574, “Structure-activity relationships and pharmacophore model of a noncompetitive pyrazoline containing class of GluN2C/GluN2D selective antagonists” (J Med Chem, 2013).
The source made the active and inactive calls. No cut-off for these calls is given here.

Experiments:
[1] = target: T1, Ionotropic glutamate receptor NMDA 1/2D (Homo sapiens) (UniProt Q05586+O15399); assay: Inhibition of GluN1/GluN2D receptor (unknown origin) expressed in Xenopus laevis oocytes assessed as inhibition of glutamate/glycine-induced current at 3 uM by two-electrode voltage clamp method; values are per cent of control; settings: Oocyte
Histamine H2 receptor = Histamine H2 receptor (Homo sapiens, UniProt P25021); assay: Inhibition of histamine H2 receptor (unknown origin)
In short: (§1)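 Radioligand panel screening was run through the NIMH Psychoactive Drug Screening Program with compounds at 5 µM.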

Rattus norvegicus = organism: Rattus norvegicus; assay: Selectivity ratio of IC50 for recombinant rat GluN2A receptor to IC50 for recombinant rat GluN2D receptor
In short: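 Rat GluN1 co-expressed with GluN2A, GluN2B or GluN2D in Xenopus oocytes. Two-electrode voltage clamp at −40 mV in 90 NaCl, 1 KCl, 0.5 BaCl2, 0.005 EDTA, 10 HEPES (mM), pH 7.4, 23 °C; final DMSO 0.1–0.05%. IC50s came from Hill fits to averaged composite concentration-response curves (5–24 oocytes, 2–4 frogs). Ratio is GluN2A or GluN2B IC50 over GluN2D IC50.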

Liver microsomes [2] = assay: Metabolic stability in human liver microsomes assessed as compound remaining at 1 uM after 30 mins by LC-MS/MS analysis; format: ADME, Microsome; settings: 0.5 h
In short: (§2)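 Human liver microsomes 0.5 mg/mL in 100 mM potassium phosphate pH 7.4 with 5 mM MgCl2 and 1 μM test compound. Preincubated 3 min at 37 °C, then started with 1 mM NADPH, with a testosterone control in parallel. Sampled at 0, 10, 20, 30 and 60 min and quenched in cold acetonitrile/water with formic acid and internal standard. Percent remaining by LC-MS/MS (MRM) versus time 0. t1/2 = 0.693/k from the ln-remaining slope; CLint = k/protein concentration.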

MDCK [3] = assay: Apparent permeability across apical to basolateral side in dog MDCK cells expressing MDR1 at 5 uM after 120 mins by LC-MS/MS analysis; format: ADME, cell-based, Canis lupus familiaris; settings: 2 h
In short: (§3)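 MDR1-MDCK monolayers grown to confluence on collagen-coated polycarbonate membranes. Assay buffer was HBSS with 10 mM HEPES and 15 mM glucose, pH 7.4, and the receiver side also held 1% BSA. Monolayers were dosed apically (A-to-B) or basolaterally (B-to-A) at 5 μM, 37 °C, 5% CO2. Donor and receiver were sampled at 120 min, in duplicate, by LC-MS/MS (ESI). Papp and percent recovery were calculated from receiver/donor concentrations.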

Liver microsomes [4] = assay: Half life in human liver microsomes at 1 uM; format: ADME, Microsome
In short: as §2

[5] = target: Ionotropic glutamate receptor kainate 2/5 (Homo sapiens) (UniProt Q16478+Q13002); assay: Inhibition of GluK2/GluK5 receptor (unknown origin) expressed in Xenopus laevis oocytes assessed as inhibition of AMPA-induced current at 3 uM by two-electrode voltage clamp method; values are per cent of control; settings: Oocyte
[6] = target: Neuronal acetylcholine receptor subunit alpha-7 (Homo sapiens) (UniProt P36544); assay: Inhibition of human nicotinic acetylcholine receptor subunit alpha-7 expressed in Xenopus laevis oocytes assessed as inhibition of acetylcholine-induced current at 3 uM by two-electrode voltage clamp method; values are per cent of control; settings: Oocyte
[7] = target: Glutamate receptor ionotropic, NMDA 2C (Rattus norvegicus, UniProt P35439+Q00961); assay: Negative allosteric modulation of recombinant rat GluN2C receptor expressed in Xenopus laevis oocytes by two-electrode voltage clamp method; format: cell-based, Oocyte
In short: (§4)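 Two-electrode voltage clamp of Xenopus oocytes expressing rat GluN1 with GluN2A, 2B, 2C or 2D. Holding potential −40 mV in recording solution (mM: 90 NaCl, 1 KCl, 0.5 BaCl2, 0.005 EDTA, 10 HEPES, pH 7.4, 23 °C). Compounds diluted from 20 mM DMSO stocks to 0.05–0.1% final DMSO. IC50 from a Hill fit to the averaged composite concentration–response curve, 5–24 oocytes from 2–4 frogs.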

[8] = target: Glutamate receptor ionotropic, NMDA 2A (Rattus norvegicus, UniProt P35439+Q00959); assay: Negative allosteric modulation of recombinant rat GluN2A receptor expressed in Xenopus laevis oocytes by two-electrode voltage clamp method; format: cell-based, Oocyte
In short: as §4

MDCK [9] = assay: Permeability across basolateral to apical side in dog MDCK cells expressing MDR1 assessed as compound recovery at 5 uM after 120 mins by LC-MS/MS analysis; format: ADME, cell-based, Canis lupus familiaris; settings: 2 h
In short: as §3

[10] = target: Glutamate NMDA receptor; GRIN1/GRIN2B (Homo sapiens) (UniProt Q05586+Q13224); assay: Inhibition of GluN1/GluN2B receptor (unknown origin) expressed in Xenopus laevis oocytes assessed as inhibition of glutamate/glycine-induced current at 3 uM by two-electrode voltage clamp method; values are per cent of control; settings: Oocyte
Liver microsomes [11] = assay: Metabolic stability in human liver microsomes assessed as compound remaining at 1 uM after 20 mins by LC-MS/MS analysis; format: ADME, Microsome
In short: as §2

MDCK [12] = assay: Apparent permeability across basolateral to apical side in dog MDCK cells expressing MDR1 at 5 uM after 120 mins by LC-MS/MS analysis; format: ADME, cell-based, Canis lupus familiaris; settings: 2 h
In short: as §3

[13] = target: Kappa-type opioid receptor (Homo sapiens, UniProt P41145); assay: Inhibition of kappa-type opioid receptor (unknown origin)
In short: as §1

[14] = target: Nicotinic acetylcholine receptor alpha1/beta1/gamma/delta (Mus musculus) (UniProt P04756+P09690+P02716+P04760); assay: Inhibition of mouse nicotinic acetylcholine receptor subunit alpha1beta1gammadelta expressed in Xenopus laevis oocytes assessed as inhibition of acetylcholine-induced current at 3 uM by two-electrode voltage clamp method; values are per cent of control; settings: Oocyte
[15] = target: Neuronal acetylcholine receptor; alpha3/beta4 (Homo sapiens) (UniProt P30926+P32297); assay: Inhibition of human nicotinic acetylcholine receptor subunit alpha-3 beta-4 expressed in Xenopus laevis oocytes assessed as inhibition of acetylcholine-induced current at 3 uM by two-electrode voltage clamp method; values are per cent of control; settings: Oocyte
[16] = target: Glutamate receptor 1 (Homo sapiens) (UniProt P42261); assay: Inhibition of GluA1 receptor (unknown origin) expressed in Xenopus laevis oocytes assessed as inhibition of glutamate-induced current at 3 uM by two-electrode voltage clamp method; values are per cent of control; settings: Oocyte
Plasma = assay: Metabolic stability in human plasma after 2 hrs; format: ADME, cell-free
In short: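 Stability followed in human, rat or mouse plasma over a 2-hour time course.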

Homo sapiens [17] = organism: Homo sapiens; assay: Inhibition of GluN2D receptor A752V mutant (unknown origin)
Homo sapiens [18] = organism: Homo sapiens; assay: Inhibition of GluN2D receptor L705F mutant (unknown origin)
[19] = target: T1, Ionotropic glutamate receptor NMDA 1/2D (Homo sapiens); settings: Oocyte, 1 uM
[20] = target: 5-hydroxytryptamine receptor 1E (Homo sapiens, UniProt P28566); assay: Inhibition of 5HT1E receptor (unknown origin)
In short: as §1

Mu-type opioid receptor = Mu-type opioid receptor (Homo sapiens, UniProt P35372); assay: Inhibition of mu-type opioid receptor (unknown origin)
In short: as §1

Chain of Glutamate receptor ionotropic, NMDA 2A (Q00959 whole entry, one chain of several): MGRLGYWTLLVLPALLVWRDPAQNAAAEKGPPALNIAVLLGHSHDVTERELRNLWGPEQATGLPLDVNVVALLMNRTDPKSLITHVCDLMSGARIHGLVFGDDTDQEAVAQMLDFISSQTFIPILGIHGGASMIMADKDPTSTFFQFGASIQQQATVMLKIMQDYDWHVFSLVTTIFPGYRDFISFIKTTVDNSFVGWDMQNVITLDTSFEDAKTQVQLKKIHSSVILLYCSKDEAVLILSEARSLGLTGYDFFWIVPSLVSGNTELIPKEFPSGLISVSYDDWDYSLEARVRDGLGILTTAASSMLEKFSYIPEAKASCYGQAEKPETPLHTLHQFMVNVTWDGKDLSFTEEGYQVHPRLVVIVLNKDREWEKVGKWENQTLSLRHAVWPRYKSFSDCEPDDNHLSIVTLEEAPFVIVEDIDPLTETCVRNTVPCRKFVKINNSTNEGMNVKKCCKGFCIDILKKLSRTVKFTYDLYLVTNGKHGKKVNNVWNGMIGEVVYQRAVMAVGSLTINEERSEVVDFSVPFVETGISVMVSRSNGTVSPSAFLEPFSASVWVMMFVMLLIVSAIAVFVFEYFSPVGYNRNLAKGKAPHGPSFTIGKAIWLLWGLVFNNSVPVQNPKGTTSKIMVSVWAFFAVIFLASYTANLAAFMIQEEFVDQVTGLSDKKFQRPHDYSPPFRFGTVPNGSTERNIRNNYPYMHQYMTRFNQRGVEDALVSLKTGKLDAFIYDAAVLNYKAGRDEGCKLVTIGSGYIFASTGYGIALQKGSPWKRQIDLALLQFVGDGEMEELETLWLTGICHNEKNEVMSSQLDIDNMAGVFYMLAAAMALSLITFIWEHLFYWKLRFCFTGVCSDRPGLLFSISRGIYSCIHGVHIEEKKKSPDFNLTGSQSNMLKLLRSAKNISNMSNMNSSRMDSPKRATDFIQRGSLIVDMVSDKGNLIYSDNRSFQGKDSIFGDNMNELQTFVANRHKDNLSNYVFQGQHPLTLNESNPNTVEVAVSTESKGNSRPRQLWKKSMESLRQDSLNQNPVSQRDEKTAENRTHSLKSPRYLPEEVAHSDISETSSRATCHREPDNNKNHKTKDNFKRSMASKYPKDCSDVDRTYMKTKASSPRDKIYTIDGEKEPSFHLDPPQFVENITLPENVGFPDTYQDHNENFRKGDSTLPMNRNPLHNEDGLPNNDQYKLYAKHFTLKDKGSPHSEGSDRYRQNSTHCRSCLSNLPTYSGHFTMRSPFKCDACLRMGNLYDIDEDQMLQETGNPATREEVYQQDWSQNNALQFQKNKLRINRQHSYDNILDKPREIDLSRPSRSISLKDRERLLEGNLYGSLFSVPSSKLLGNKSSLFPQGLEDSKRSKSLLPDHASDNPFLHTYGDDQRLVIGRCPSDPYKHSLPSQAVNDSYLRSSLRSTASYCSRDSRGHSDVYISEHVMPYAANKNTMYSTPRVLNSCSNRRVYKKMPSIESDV
Chain of Kappa-type opioid receptor (P41145 whole entry): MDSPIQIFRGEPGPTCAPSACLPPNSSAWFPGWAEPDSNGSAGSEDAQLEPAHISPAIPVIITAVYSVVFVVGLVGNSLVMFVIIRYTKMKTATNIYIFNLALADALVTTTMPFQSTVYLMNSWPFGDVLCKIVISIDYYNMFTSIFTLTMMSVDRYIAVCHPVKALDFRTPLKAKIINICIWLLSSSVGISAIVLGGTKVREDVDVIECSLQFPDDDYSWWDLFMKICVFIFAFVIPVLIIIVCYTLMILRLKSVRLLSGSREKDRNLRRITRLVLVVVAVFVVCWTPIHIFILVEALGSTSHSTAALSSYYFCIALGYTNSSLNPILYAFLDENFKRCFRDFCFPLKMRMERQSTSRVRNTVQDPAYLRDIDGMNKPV
Chain of Glutamate receptor 1 (Homo sapiens) (P42261 whole entry): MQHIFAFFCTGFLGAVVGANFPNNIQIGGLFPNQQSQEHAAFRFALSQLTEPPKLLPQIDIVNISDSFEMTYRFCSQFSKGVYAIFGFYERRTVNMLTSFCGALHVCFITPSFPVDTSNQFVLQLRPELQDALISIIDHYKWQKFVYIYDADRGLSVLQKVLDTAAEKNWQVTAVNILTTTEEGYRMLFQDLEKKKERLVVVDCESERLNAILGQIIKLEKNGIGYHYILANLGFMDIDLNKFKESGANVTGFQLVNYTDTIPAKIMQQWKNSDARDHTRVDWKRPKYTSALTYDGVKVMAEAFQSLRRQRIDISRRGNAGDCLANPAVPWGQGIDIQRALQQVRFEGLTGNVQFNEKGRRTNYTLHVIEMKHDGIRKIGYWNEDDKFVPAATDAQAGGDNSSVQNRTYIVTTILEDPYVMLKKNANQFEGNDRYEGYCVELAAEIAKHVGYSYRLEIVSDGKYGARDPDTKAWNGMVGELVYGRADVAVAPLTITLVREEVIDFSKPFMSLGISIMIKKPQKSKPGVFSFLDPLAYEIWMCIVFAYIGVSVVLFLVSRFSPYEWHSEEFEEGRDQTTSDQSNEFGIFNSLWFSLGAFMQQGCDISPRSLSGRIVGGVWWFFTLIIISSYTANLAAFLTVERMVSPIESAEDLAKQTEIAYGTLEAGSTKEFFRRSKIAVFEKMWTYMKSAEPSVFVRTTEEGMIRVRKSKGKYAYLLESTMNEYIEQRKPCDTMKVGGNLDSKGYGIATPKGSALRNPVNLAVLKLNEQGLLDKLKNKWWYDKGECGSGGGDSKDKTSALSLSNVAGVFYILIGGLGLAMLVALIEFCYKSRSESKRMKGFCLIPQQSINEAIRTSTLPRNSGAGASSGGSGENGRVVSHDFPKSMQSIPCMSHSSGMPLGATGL
Chain of Neuronal acetylcholine receptor subunit alpha-7 (Homo sapiens) (P36544 whole entry): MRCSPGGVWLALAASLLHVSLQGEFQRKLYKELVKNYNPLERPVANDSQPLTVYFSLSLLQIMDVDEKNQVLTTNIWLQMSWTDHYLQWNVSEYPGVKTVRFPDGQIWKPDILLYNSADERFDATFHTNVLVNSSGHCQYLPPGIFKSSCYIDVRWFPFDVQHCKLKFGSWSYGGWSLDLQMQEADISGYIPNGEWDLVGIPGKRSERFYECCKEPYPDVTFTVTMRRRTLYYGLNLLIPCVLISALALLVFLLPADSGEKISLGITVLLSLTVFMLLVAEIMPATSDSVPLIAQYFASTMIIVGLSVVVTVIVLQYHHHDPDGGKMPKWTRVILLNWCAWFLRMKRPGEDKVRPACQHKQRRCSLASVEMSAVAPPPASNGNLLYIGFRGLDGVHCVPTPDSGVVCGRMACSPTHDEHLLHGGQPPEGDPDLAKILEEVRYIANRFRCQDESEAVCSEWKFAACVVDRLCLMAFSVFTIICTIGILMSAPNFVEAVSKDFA
Chain of Glutamate receptor ionotropic, NMDA 2C (Q00961 whole entry, one chain of several): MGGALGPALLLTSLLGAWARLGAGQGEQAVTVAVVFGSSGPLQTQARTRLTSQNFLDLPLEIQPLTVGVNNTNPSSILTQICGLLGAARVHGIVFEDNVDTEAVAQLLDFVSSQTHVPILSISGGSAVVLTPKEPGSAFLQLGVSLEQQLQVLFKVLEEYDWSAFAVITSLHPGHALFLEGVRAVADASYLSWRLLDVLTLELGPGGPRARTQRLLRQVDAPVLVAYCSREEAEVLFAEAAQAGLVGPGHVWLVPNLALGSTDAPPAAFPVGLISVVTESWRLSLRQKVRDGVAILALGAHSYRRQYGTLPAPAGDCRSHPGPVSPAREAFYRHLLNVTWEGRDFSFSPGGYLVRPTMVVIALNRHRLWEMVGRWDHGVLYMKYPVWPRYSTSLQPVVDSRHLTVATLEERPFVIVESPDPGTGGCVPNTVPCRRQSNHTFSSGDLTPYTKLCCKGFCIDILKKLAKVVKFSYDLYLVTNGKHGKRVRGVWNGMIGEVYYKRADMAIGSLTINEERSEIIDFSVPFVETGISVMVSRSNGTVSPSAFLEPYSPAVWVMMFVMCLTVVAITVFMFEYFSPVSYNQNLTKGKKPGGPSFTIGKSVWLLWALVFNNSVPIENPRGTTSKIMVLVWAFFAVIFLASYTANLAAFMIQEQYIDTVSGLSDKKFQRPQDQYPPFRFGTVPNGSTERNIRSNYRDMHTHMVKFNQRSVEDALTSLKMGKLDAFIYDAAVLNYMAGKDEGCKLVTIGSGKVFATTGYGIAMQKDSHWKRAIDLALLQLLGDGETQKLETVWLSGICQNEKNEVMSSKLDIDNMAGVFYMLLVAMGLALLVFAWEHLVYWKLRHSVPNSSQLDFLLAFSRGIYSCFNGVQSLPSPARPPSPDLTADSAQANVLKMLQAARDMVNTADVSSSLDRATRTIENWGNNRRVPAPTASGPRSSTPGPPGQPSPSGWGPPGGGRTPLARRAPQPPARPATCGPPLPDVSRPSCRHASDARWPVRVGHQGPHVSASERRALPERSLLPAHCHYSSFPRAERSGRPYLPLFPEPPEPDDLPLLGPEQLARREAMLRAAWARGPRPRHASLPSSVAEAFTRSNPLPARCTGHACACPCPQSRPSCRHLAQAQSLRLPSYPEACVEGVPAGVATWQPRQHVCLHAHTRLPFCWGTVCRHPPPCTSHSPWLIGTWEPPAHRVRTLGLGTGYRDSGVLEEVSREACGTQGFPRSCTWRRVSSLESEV
Chain of Mu-type opioid receptor (P35372 whole entry): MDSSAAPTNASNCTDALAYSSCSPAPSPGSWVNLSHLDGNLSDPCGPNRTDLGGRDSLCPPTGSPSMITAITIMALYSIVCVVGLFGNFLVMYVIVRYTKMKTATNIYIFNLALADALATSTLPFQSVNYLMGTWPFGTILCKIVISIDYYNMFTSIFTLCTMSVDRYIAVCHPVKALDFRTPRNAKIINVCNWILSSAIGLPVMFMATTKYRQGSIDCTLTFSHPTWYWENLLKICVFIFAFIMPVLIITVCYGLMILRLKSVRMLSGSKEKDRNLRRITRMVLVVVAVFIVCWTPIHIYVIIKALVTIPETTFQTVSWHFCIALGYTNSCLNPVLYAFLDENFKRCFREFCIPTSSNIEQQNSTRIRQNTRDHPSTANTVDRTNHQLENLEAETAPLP

**Q.** What does the source list for O=C(O)CCC(=O)N1N=C(c2c(-c3ccc(Cl)cc3)c3ccccc3[nH]c2=O)CC1c1ccc(Cl)cc1 (racemic)?
**A.** residual activity [1]: 14%; Ki (Histamine H2 receptor): > 10 µM; Ratio IC50 (Rattus norvegicus): 48; Stability (Liver microsomes [2]): 115%; Papp (MDCK [3]): 0.47 ×10⁻⁶ cm/s; t1/2 (Liver microsomes [4]): > 1 h; residual activity [5]: 97%; residual activity [6]: 82%; IC50 [7]: 0.77 µM; IC50 [8]: 21 µM; Drug recovery (MDCK [9]): 76%; residual activity [10]: 79%; Stability (Liver microsomes [11]): 100%; Papp (MDCK [12]): 25.6 ×10⁻⁶ cm/s; Ki [13]: > 10 µM; residual activity [14]: 94%; residual activity [15]: 77%; residual activity [16]: 97%; Stability (Plasma): Stable

**Q.** For O=C(O)/C=C/C(=O)N1N=C(c2c(-c3ccc(Br)cc3)c3ccccc3[nH]c2=O)CC1c1ccc(Cl)cc1 (racemic), which residual activity [1] is on record?
**A.** 14%

**Q.** What about the inhibition (Homo sapiens [17]) of the same molecule?
**A.** inactive

**Q.** What about the Ratio IC50 (Rattus norvegicus) of the same molecule?
**A.** 23

**Q.** And the residual activity [5]?
**A.** 95%

**Q.** And the residual activity [6]?
**A.** 64%

**Q.** And the IC50 [7]?
**A.** 0.2 µM

**Q.** What about the IC50 [8] of the same molecule?
**A.** 4.3 µM

**Q.** And the residual activity [10]?
**A.** 98%

**Q.** What about the inhibition (Homo sapiens [18]) of the same molecule?
**A.** inactive

**Q.** And the Ki [13]?
**A.** > 10 µM

**Q.** And the residual activity [14]?
**A.** 98%

**Q.** And the residual activity [19]?
**A.** 3.1%

**Q.** And the Ki [20]?
**A.** > 10 µM

**Q.** And the residual activity [15]?
**A.** 87%

**Q.** And the Ki (Mu-type opioid receptor)?
**A.** > 10 µM

**Q.** And the residual activity [16]?
**A.** 99%

**Q.** And the Stability (Plasma)?
**A.** Stable
